Experimental data reported in ChEMBL document CHEMBL4811250, “Discovery and Optimization of 2H-1λ2-Pyridin-2-one Inhibitors of Mutant Isocitrate Dehydrogenase 1 for the Treatment of Cancer” (J Med Chem, 2021).
In brackets after ≈: the same amount, converted by molar mass. Several values for one entry are separate records, joined by “and”; a condition that tells them apart may be missing. Equal entries are not always repeated.

Columns and labels:
[1] = Ratio of AUClast in plasma to brain in CD1 mouse at 30 mg/kg, po measured up to 24 hrs by LC-MS/MS analysis; type: ADME, organism-based; conditions: in vivo
In short: (§1)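 Fed male CD1 mice (6–8 weeks, ~25–30 g) given a single 30 mpk oral dose as a 3 mg/mL solution in 20% PEG300, 40% Solutol solution (30% w/w in water), 40% DI water. Plasma (heparin-Na, heart puncture) and whole brain taken from N=3 mice per time point, 15 min to 24 h. LC/MS/MS quantitation gave Tmax, Cmax and AUC.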

[2] = Drug level in human U87MG cells expressing IDH1 R132H mutation transfected in NCr mouse plasma at 30 mg/kg, po measured after 36 hrs by LC-MS/MS analysis; type: ADME, organism-based, U-87MG ATCC; conditions: read-out: Drug uptake
In short: (§2)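 Mice bearing subcutaneous U87MG glioblastoma cells carrying IDH1 R132H (1 x 10^7 cells/mouse) were staged at ~200 mg and randomized. Each received a single oral 30 mg/kg dose; vehicle was 10% NMP, 40% PEG300, 25% [30% Solutol in water], 25% DI water. K2EDTA blood and tumors were taken under isoflurane from 4 mice per group at 1–48 h. Drug was quantified by validated LC-MS/MS.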

[3] = Drug level in human U87MG cells expressing IDH1 R132H mutation transfected in NCr mouse plasma at 30 mg/kg, po measured after 48 hrs by LC-MS/MS analysis; type: ADME, organism-based, U-87MG ATCC; conditions: read-out: Drug uptake; in short: as §2
[4] = Permeability of compound at pH 7.4 by PAMPA assay; type: ADME; conditions: for Papp: read-out: permeability
In short: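 Stirring double-sink PAMPA using a lipid/dodecane membrane tuned for GI passive permeability, pH 7.4 on donor and acceptor sides. Compound at 0.05 mM (0.5% DMSO), 30 min permeation at room temperature with donor stirring. Donor and acceptor concentrations read by UV plate reader.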

[5] = system: Isocitrate dehydrogenase [NADP] cytoplasmic (Homo sapiens), O75874 [R132H]; assay: Inhibition of IDH1 R132H mutant (unknown origin) expressed in human U87 cells assessed as R-2-hydroxyglutarate production at 100 nM after 48 hrs by LC-MS analysis; type: cell-based; design: scale not given: the % may be the effect or the level left
Isocitrate dehydrogenase [NADP] cytoplasmic (Homo sapiens), O75874 [R132H], sequence (O75874 whole entry R132H): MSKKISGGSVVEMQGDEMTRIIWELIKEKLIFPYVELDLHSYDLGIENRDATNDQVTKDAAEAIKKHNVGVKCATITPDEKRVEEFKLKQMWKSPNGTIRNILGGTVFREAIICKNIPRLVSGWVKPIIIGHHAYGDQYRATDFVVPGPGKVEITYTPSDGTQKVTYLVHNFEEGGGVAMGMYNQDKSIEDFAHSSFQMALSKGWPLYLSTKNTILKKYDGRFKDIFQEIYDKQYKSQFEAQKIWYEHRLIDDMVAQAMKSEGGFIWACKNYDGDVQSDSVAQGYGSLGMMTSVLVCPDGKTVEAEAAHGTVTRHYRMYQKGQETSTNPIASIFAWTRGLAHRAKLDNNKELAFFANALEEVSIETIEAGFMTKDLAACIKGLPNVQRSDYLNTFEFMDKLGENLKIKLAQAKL
In short: (§3)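 U87-R132H cells (8000/well, DMEM high glucose, 10% FBS) were seeded, cultured overnight at 37 °C and 5% CO2, then given compound or DMSO. After 48 h, 2-HG secreted into the medium was measured by RapidFire LC-MS. Cell viability was checked by CellTiter-Glo.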

[6] = Tmax in CD1 mouse brain at 30 mg/kg, po measured up to 24 hrs by LC-MS/MS analysis; type: ADME, organism-based; in short: as §1
[7] = Tmax in CD1 mouse plasma at 30 mg/kg, po measured up to 24 hrs by LC-MS/MS analysis; type: ADME, organism-based; in short: as §1
[8] = system: Isocitrate dehydrogenase [NADP] cytoplasmic (Homo sapiens), O75874 [R132H]; assay: Inhibition of IDH1 R132H mutant (unknown origin) expressed in human U87 cells assessed as R-2-hydroxyglutarate production at 500 nM after 48 hrs by LC-MS analysis; type: cell-based; design: scale not given: the % may be the effect or the level left; in short: as §3
[9] = Cmax in CD1 mouse brain at 30 mg/kg, po measured up to 24 hrs by LC-MS/MS analysis; type: ADME, organism-based; design: route oral, dose 30 mg/kg, time <=24; in short: as §1
[10] = Cmax in CD1 mouse plasma at 30 mg/kg, po measured up to 24 hrs by LC-MS/MS analysis; type: ADME, organism-based; design: route oral, dose 30 mg/kg, time <=24; in short: as §1
[11] = Metabolic stability in rat liver microsomes assessed as half life incubated for 15 mins by high resolution LC/MS analysis; type: ADME, Microsome; conditions: 0.25 h
In short: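 Rat liver microsomes (0.5 mg/mL protein) with 1.0 μM compound and NADPH regenerating system in 100 mM phosphate pH 7.4, 15 min at 37 °C. Quenched with acetonitrile containing albendazole internal standard. Percent remaining measured by high-resolution LC/MS.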

[12] = Ratio of Cmax in plasma to brain in CD1 mouse at 30 mg/kg, po measured up to 24 hrs by LC-MS/MS analysis; type: ADME, organism-based; conditions: in vivo; in short: as §1
[13] = AUClast in CD1 mouse brain at 30 mg/kg, po measured up to 24 hrs by LC-MS/MS analysis; type: ADME, organism-based; conditions: in vivo; in short: as §1
[14] = AUClast in CD1 mouse plasma at 30 mg/kg, po measured up to 24 hrs by LC-MS/MS analysis; type: ADME, organism-based; design: route oral, dose 30 mg/kg, time <=24; in short: as §1
[15] = Kinetic solubility of the compound in pH 7.4 phosphate buffer measured after 6 hrs by UV spectroscopy; type: physicochemical; conditions: read-out: Kinetic_solubility
[16] = Drug level in human U87MG cells expressing IDH1 R132H mutation transfected in NCr mouse plasma at 30 mg/kg, po measured after 24 hrs by LC-MS/MS analysis; type: ADME, organism-based, U-87MG ATCC; conditions: read-out: Drug uptake; in short: as §2
[17] = target: Isocitrate dehydrogenase [NADP] cytoplasmic (Homo sapiens, UniProt O75874, R132C); assay: Inhibition of IDH1 R132C mutant (unknown origin) assessed as reduction in NADPH consumption using alpha-KG as substrate incubated for 5 mins by diaphorase/resazurin-coupled system
Isocitrate dehydrogenase [NADP] cytoplasmic (Homo sapiens, UniProt O75874, R132C), sequence (O75874 2-414 R132C limits assumed): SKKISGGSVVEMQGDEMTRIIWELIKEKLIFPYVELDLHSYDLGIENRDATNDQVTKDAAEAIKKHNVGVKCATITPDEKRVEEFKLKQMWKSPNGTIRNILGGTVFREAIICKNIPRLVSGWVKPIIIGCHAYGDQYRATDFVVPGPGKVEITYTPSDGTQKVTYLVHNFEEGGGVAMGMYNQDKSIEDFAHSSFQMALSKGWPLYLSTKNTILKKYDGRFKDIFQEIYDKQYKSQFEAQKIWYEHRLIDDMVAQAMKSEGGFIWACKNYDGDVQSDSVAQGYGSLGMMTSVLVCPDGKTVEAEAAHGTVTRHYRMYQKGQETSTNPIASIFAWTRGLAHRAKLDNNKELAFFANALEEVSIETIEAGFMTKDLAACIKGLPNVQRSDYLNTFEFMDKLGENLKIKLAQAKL

[18] = target: Isocitrate dehydrogenase [NADP] cytoplasmic (Homo sapiens, UniProt O75874, R132H); assay: Inhibition of IDH1 R132H mutant (unknown origin) assessed as reduction in NADPH consumption using alpha-KG as substrate incubated for 5 mins by diaphorase/resazurin-coupled system
Isocitrate dehydrogenase [NADP] cytoplasmic (Homo sapiens, UniProt O75874, R132H), sequence (O75874 2-414 R132H limits assumed): as the sequence (O75874 2-414 R132C limits assumed) above, with C131H counted along it

[19] = system: Isocitrate dehydrogenase [NADP] cytoplasmic (Homo sapiens), O75874 [R132C]; assay: Inhibition of IDH1 R132C mutant (unknown origin) assessed as reduction in NADPH consumption using alpha-KG as substrate at 38 uM incubated for 5 mins by diaphorase/resazurin-coupled system relative to control
Isocitrate dehydrogenase [NADP] cytoplasmic (Homo sapiens), O75874 [R132C], sequence (O75874 whole entry R132C): as the sequence (O75874 whole entry R132H) above, with H132C counted along it

[20] = system: Isocitrate dehydrogenase [NADP] cytoplasmic (Homo sapiens), O75874 [R132H]; assay: Inhibition of IDH1 R132H mutant (unknown origin) assessed as reduction in NADPH consumption using alpha-KG as substrate at 38 uM incubated for 5 mins by diaphorase/resazurin-coupled system relative to control

Row | Activity [5] | Activity [8] | t1/2 [11] | solubility kinetic at 6 h [15] | IC50 [17] | Papp [4] | IC50 [18] | inhibition [19] | inhibition [20] | SMILES | other results
1 | 5.9% | 4.1% | > 30 min | < 1 µg/mL |  |  |  |  |  | CCc1ccc(Cl)cc1-n1c(C=C(C)C)c(C(=O)N2CCNCC2)cc(-c2nc(-c3ccc(Cl)cc3)cs2)c1=O | Ratio AUC [1]: 3.52; concentration at 36 h [2]: 7.2 µM; concentration at 48 h [3]: 6.8 µM; permeability [4]: 255 10^-6 cm/s and 434 10^-6 cm/s; Tmax [6]: 360 min; Tmax [7]: 240 min; Cmax [9]: 595 ng/g; Cmax [10]: 2010 ng/mL; Ratio [12]: 3.68; AUClast [13]: 7000 ng·h/g; AUC(0-t) at 24 h [14]: 24400 ng·h/mL; concentration at 24 h [16]: 9.5 µM
2 | 29% | 10% | 23 min | 16 µg/mL (≈ 25.3 µM) | 64 nM | < 1 ×10⁻⁶ cm/s | 55 nM |  |  | CCc1cccc(CC)c1-n1c(C=C(C)C)c(C(=O)N2CCNC(C(=O)O)C2)cc(-c2nc(-c3ccc(Cl)cc3)cs2)c1=O (stereo unspecified) | 
3 | 17% | 14% | 12 min | < 1 µg/mL | 48 nM | 48 ×10⁻⁶ cm/s | 78 nM |  |  | CCc1cccc(CC)c1-n1c(C=C(C)C)c(C(=O)N2CCNC3(CC3)C2)cc(-c2nc(-c3ccc(Cl)cc3)cs2)c1=O | 
4 | 33% | 12% | 17 min | < 1 µg/mL | 120 nM | 16 ×10⁻⁶ cm/s | 110 nM | 83% | 98% | CCc1cccc(CC)c1-n1c(CC(C)C)c(C(=O)N2CCNCC2)cc(-c2nc(-c3ccc(Cl)cc3)cs2)c1=O | 
5 |  |  | 17 min | < 1 µg/mL | 49 nM | 43 ×10⁻⁶ cm/s | 55 nM | 96% | 107% | CCc1cccc(CC)c1-n1c(CC2CC2)c(C(=O)N2CCNCC2)cc(-c2nc(-c3ccc(Cl)cc3)cs2)c1=O | 
6 | 13% | 16% | 14 min | < 1 µg/mL | 58 nM | 225 ×10⁻⁶ cm/s | 44 nM | 97% | 101% | CCc1cccc(CC)c1-n1c(C=C(C)C)c(C(=O)N2CCNCC2)cc(-c2nc(-c3ccc(Cl)cc3)cs2)c1=O | 
7 | 11% | 8% |  |  | 46 nM |  | 44 nM |  |  | CCc1cccc(CC)c1-n1c(C=C(C)C)c(C(=O)N2CCNC(C)C2)cc(-c2nc(-c3ccc(Cl)cc3)cs2)c1=O (stereo unspecified) | 
8 |  |  |  |  | 730 nM |  | 2100 nM | 102% | 92% | CCc1cccc(CC)c1-n1c(C)c(C(=O)NCCOC)cc(-c2nc(-c3ccc(Cl)cc3)cs2)c1=O | 
9 |  |  |  |  | 2000 nM |  | 420 nM | 96% | 104% | CCc1cccc(CC)c1-n1c(C)c(C(=O)NCCO)cc(-c2nc(-c3ccc(Cl)cc3)cs2)c1=O | 
10 |  |  |  |  | 14000 nM |  | 12000 nM | 86% | 108% | COc1ccc(C(=O)O)cc1-n1c2c(cc(-c3nc(-c4ccc(Cl)cc4)cs3)c1=O)C(=O)CC(C)(C)C2 | 
11 | 40% | 19% | > 30 min | < 1 µg/mL | 75 nM | 549 ×10⁻⁶ cm/s | 114 nM |  |  | CCc1ccc(OC)cc1-n1c(C=C(C)C)c(C(=O)N2CCNCC2)cc(-c2nc(-c3ccc(Cl)cc3)cs2)c1=O | 
12 |  |  |  |  | 2000 nM |  | 910 nM | 108% | 102% | COc1cccc(C(=O)O)c1-n1c2c(cc(-c3nc(-c4ccc(Cl)cc4)cs3)c1=O)C(=O)CC(C)(C)C2 | 
13 | 23% | 13% | 2 min | < 1 µg/mL | 39 nM | 275 ×10⁻⁶ cm/s | 35 nM |  |  | CCc1cccc(CC)c1-n1c(C=C(C)C)c(C(=O)N2CCNC(=O)C2)cc(-c2nc(-c3ccc(Cl)cc3)cs2)c1=O | 
14 |  |  | 27 min | < 1 µg/mL | 100 nM | 134 ×10⁻⁶ cm/s | 75 nM | 82% | 97% | CCCc1c(C(=O)N2CCNCC2)cc(-c2nc(-c3ccc(Cl)cc3)cs2)c(=O)n1-c1c(CC)cccc1CC | 
15 |  |  |  |  | 2500 nM |  | 2200 nM | 77% | 82% | COc1ccc(OC)c(-n2c3c(cc(-c4nc(-c5ccc(Cl)cc5)c[nH]4)c2=O)C(=O)CC(C)(C)C3)c1 | 
16 |  |  |  |  | 280 nM |  | 570 nM | 78% | 98% | CC1(C)CC(=O)c2cc(-c3nc(-c4ccc(Cl)cc4)cs3)c(=O)n(-c3ccccc3OC(F)(F)F)c2C1 | 
17 | 14% | 11% | 17 min | < 1 µg/mL | 53 nM | 40 ×10⁻⁶ cm/s | 39 nM |  |  | CCc1cccc(CC)c1-n1c(C=C(C)C)c(C(=O)N2CCNCC2C)cc(-c2nc(-c3ccc(Cl)cc3)cs2)c1=O (stereo unspecified) | 
18 |  |  | 7 min | < 1 µg/mL |  | 24 ×10⁻⁶ cm/s | 10000 nM | 52% | 81% | CCc1cccc(CC)c1-n1c(CC2CCNC2)c(C(=O)N2CCNCC2)cc(-c2nc(-c3ccc(Cl)cc3)cs2)c1=O (stereo unspecified) | 

Row | SMILES | Activity [5] | Activity [8] | t1/2 [11] | solubility kinetic at 6 h [15] | IC50 [17] | Papp [4] | IC50 [18] | inhibition [19] | inhibition [20] | other results
19 | CCc1cccc(CC)c1-n1c(C=C(C)C)c(C(=O)N2C3CCC2CNC3)cc(-c2nc(-c3ccc(Cl)cc3)cs2)c1=O | 32% | 18% | 9 min | < 1 µg/mL | 47 nM | 99 ×10⁻⁶ cm/s | 62 nM |  |  | 
20 | CCc1cccc(CC)c1-n1c(C=C(C)C)c(C(=O)N2C[C@H]3CC[C@@H](C2)N3)cc(-c2nc(-c3ccc(Cl)cc3)cs2)c1=O | 11% | 10% | > 30 min | < 1 µg/mL | 60 nM | 89 ×10⁻⁶ cm/s | 94 nM |  |  | 
